Columns and labels:
Format in all cases: functional, cell-based
[1] = system: MCF7; assay: Antiproliferative activity against human MCF7 cells expressing estrogen receptor after 72 hrs by MTS/PMS assay; conditions: MCF7, 72 h
Outline: (§1)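 Cells kept in Advanced DMEM/F12 (1:1) with non-essential amino acids, 2 mM L-glutamine, penicillin, streptomycin and 10% FBS at 37 °C, 5% CO2. Seeded at 2000/well, attached overnight. Compound added in DMSO across a concentration range (1% DMSO final) for 72 h. Viable cells read by MTS/PMS and normalized to 1% DMSO controls (100%). IC50 taken from separate triplicate experiments.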

[2] = system: SK-BR-3; assay: Antiproliferative activity against human SKBR3 cells expressing HER2 after 72 hrs by MTS/PMS assay; conditions: SK-BR-3, 72 h; outline: as §1
[3] = Antiproliferative activity against human androgen-independent PC3MM2 cells after 72 hrs by MTS/PMS assay; conditions: PC3MM2, 72 h; outline: as §1
[4] = Antiproliferative activity against human androgen-dependent LNCaP-LN3 cells after 72 hrs by MTS/PMS assay; conditions: LNCaP-LN3, 72 h; outline: as §1

COc1cccc(-c2cc(C(=O)Nc3cc4ccc(OC5CC(C)(C)C[C@@H](O)[C@H]5O)c(OC)c4oc3=O)ccc2OC)c1 (stereo partly specified)
IC50 [1]: 1.56 µM | IC50 [2]: 3.45 µM

COc1cccc(-c2cc(C(=O)Nc3cc4cc(OC)c(OC(N)=O)c(C)c4oc3=O)ccc2OC)c1
IC50 [3]: 2.62 µM | IC50 [4]: 3.55 µM | IC50 [1]: 6.29 µM | IC50 [2]: 6.83 µM

COc1c(OC2CCN(C)CC2)ccc2cc(NC(=O)c3cc4ccccc4[nH]3)c(=O)oc12
IC50 [3]: 7.93 µM | IC50 [4]: 12.6 µM | IC50 [1]: 1.86 µM | IC50 [2]: 2.58 µM

COc1cccc(-c2cc(C(=O)Nc3cc4ccc(OS(=O)(=O)c5ccc(C)cc5)c(OC)c4oc3=O)ccc2OC)c1
IC50 [4]: 0.11 µM | IC50 [1]: > 100 µM | IC50 [2]: > 100 µM

CC(C)=CCc1cc(C(=O)Nc2cc3ccc(OC4CCN(C)CC4)c(C)c3oc2=O)ccc1O
IC50 [3]: 1.37 µM

CC(C)=CCc1cc(C(=O)Nc2cc3ccc(OCCCN(C)C)c(C)c3oc2=O)ccc1O
IC50 [3]: 1.81 µM

COc1cccc(-c2cc(C(=O)Nc3cc4ccc(OCC(O)CO)c(C)c4oc3=O)ccc2OC)c1 (stereo unspecified)
IC50 [3]: 0.19 µM | IC50 [1]: > 50 µM | IC50 [2]: > 50 µM

COc1c(OCCCN(C)C)ccc2cc(NC(=O)c3ccc(OC(C)=O)c(CC=C(C)C)c3)c(=O)oc12
IC50 [3]: 4.59 µM | IC50 [1]: 2.14 µM | IC50 [2]: 0.78 µM

COc1cccc(-c2cc(C(=O)Nc3cc4ccc(O[C@@H]5C[C@H](O)CCO5)c(C)c4oc3=O)ccc2OC)c1
IC50 [4]: 8.56 µM | IC50 [1]: 11.2 µM | IC50 [2]: 9.28 µM

Cc1c(OCCCN(C)C)ccc2cc(NC(=O)c3cc4ccccc4[nH]3)c(=O)oc12
IC50 [3]: 13.7 µM | IC50 [1]: 5.23 µM | IC50 [2]: 1.13 µM

COc1cccc(-c2cc(C(=O)Nc3cc4ccc(OC5CCC[C@@H](O)[C@H]5O)c(OC)c4oc3=O)ccc2OC)c1 (stereo partly specified)
IC50 [1]: 5.46 µM | IC50 [2]: 7.44 µM

COc1c(OC2CCN(C)CC2)ccc2cc(NC(=O)c3ccc(O)c(CC=C(C)C)c3)c(=O)oc12
IC50 [3]: 3.53 µM | IC50 [1]: 1.54 µM | IC50 [2]: 0.92 µM

COc1cccc(-c2cc(C(=O)Nc3cc4ccc(O[C@H]5OCC[C@H]5O)c(C)c4oc3=O)ccc2OC)c1
IC50 [4]: 5.34 µM | IC50 [1]: > 100 µM | IC50 [2]: > 100 µM

COc1c(OCCCN(C)C)ccc2cc(NC(=O)c3ccc(O)c(CC=C(C)C)c3)c(=O)oc12
IC50 [3]: 9.24 µM | IC50 [1]: 3.26 µM | IC50 [2]: 0.77 µM

COc1cccc(-c2cc(C(=O)Nc3cc4cc(OC)c(OC5CC(C)C[C@@H](O)[C@H]5O)c(C)c4oc3=O)ccc2OC)c1 (stereo partly specified)
IC50 [1]: > 100 µM | IC50 [2]: > 100 µM

COc1c(OC2CCN(C)CC2)ccc2cc(NC(=O)c3ccc(OC(C)=O)c(CC=C(C)C)c3)c(=O)oc12
IC50 [3]: 3.98 µM | IC50 [1]: 1.64 µM | IC50 [2]: 1.07 µM

COc1cccc(-c2cc(C(=O)Nc3cc4ccc(O[C@H]5C[C@H](O)CCO5)c(OC)c4oc3=O)ccc2OC)c1
IC50 [4]: 11.5 µM | IC50 [1]: 95.8 µM | IC50 [2]: 8.75 µM

COc1cccc(-c2cc(C(=O)Nc3cc4ccc(OC5CC(C)C[C@@H](O)[C@H]5O)c(OC)c4oc3=O)ccc2OC)c1 (stereo partly specified)
IC50 [1]: 8.52 µM | IC50 [2]: 6.38 µM

COc1cc2cc(NC(=O)c3ccc(OC(C)=O)c(CC=C(C)C)c3)c(=O)oc2c(C)c1OC1CCN(C)CC1
IC50 [3]: 1.41 µM | IC50 [1]: 0.58 µM | IC50 [2]: 0.42 µM

COc1cccc(-c2cc(C(=O)Nc3cc4cc(OC)c(OS(=O)(=O)c5ccc(C)cc5)c(C)c4oc3=O)ccc2OC)c1
IC50 [3]: > 100 µM | IC50 [1]: > 100 µM | IC50 [2]: > 100 µM

CC(=O)Oc1ccc(C(=O)Nc2cc3ccc(OC4CCN(C)CC4)c(C)c3oc2=O)cc1CC=C(C)C
IC50 [3]: 2.12 µM

CO[C@H]1[C@H](OC(=O)c2ccc(C)[nH]2)[C@H](O)[C@@H](Oc2ccc3c(O)c(NC(=O)c4c[nH]c(C(=O)Nc5c(O)c6ccc(O[C@H]7OC(C)(C)[C@@H](OC)[C@H](OC(=O)c8ccc(C)[nH]8)[C@@H]7O)c(C)c6oc5=O)c4C)c(=O)oc3c2C)OC1(C)C [COUMERMYCIN A1]
IC50 [2]: 70 µM

COc1cccc(-c2cc(C(=O)Nc3cc4cc(OC)c(OC5CC(C)(C)C[C@@H](O)[C@H]5O)c(C)c4oc3=O)ccc2OC)c1 (stereo partly specified)
IC50 [1]: > 100 µM | IC50 [2]: > 100 µM

CO[C@@H]1[C@@H](O)[C@@H](O)[C@H](Oc2ccc3cc(NC(=O)c4ccc(O)c(CC=C(C)C)c4)c(=O)oc3c2C)OC1(C)C
IC50 [2]: 0.5 µM

COc1cccc(-c2cc(C(=O)Nc3cc4cc(OC)c(OS(C)(=O)=O)c(C)c4oc3=O)ccc2OC)c1
IC50 [4]: > 100 µM | IC50 [1]: > 100 µM | IC50 [2]: > 100 µM

CO[C@@H]1[C@@H](O)[C@@H](O)[C@H](Oc2ccc3cc(NC(=O)c4cc5ccccc5[nH]4)c(=O)oc3c2C)OC1(C)C
IC50 [2]: 0.37 µM

COc1cc2cc(NC(=O)c3ccc(O)c(CC=C(C)C)c3)c(=O)oc2c(C)c1OCCCN(C)C
IC50 [3]: 1.38 µM | IC50 [1]: 0.8 µM | IC50 [2]: 0.39 µM

— ChEMBL document CHEMBL1795208 (J Med Chem, 2011)
